# Bioassay records from PubChem BioAssay.
# N-glyco inh – increase of ERlucT glycosylation luciferase signal, primary screen, N-linked glycosylation inhibitor project, D54 ERlucT cells, luminescence, set 2; 0.23% of 360,000 active; D54 ERlucT glycosylation luciferase reporter, 24 h; percent of 100 nM tunicamycin response; reporter increase, % at 12.5 µM;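 active = mean luciferase reporter signal, scaled so untreated is 0 and the glycosylation-blocking control 100, at or above a set limit in every replicate; inconclusive = mean reaches the limit but not every replicate does; inactive = mean below the limit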;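 note: luciferase carries N-glycosylation sites so blocking glycosylation raises the light; 0% = median of neutral control wells and 100% = median of 100 nM tunicamycin wells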
# T cell modulator – modulators of CD8 T cell-vesicle binding, primary screen, mouse 2C CD8+ T cells, flow cytometry | AID 2052, 2009 | 0.068% of 330,000 active | 2C CD8+ T cell-vesicle binding; active compounds read low | response (vesicle binding), % at 7 µM;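 active = response, share of CD8 T cells binding vesicles, and their 90th percentile fluorescence all below set limits, cut at about 80% in these data, passing the limit was not always enough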;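 note: values below 100% mean blocked vesicle binding to the CD8+ T cells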
#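 Read-out – percent CD8+ FL2 mean versus row control · System – murine 2C transgenic CD8+ T lymphocytes · Times – 1.5 h cell–vesicle binding at 37 °C, then 20 min icy labelling · Control set – naked vesicles low, QL9 vesicles with vehicle high · Detection – cytometric PE anti-B7-1 and Alexa647 anti-CD8 signals after 1% paraformaldehyde fixation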
# ALR H2O2 inh – inhibitors of human ALR sulfhydryl oxidase, primary screen, biochemical, H2O2 detection, HRP-luminol luminescence, single point | FAD-linked sulfhydryl oxidase ALR (Homo sapiens), P55789 | purified ALR, DTT oxidation | inhibition, % (no concentration beside the values) | 3.8% of 290,000 active | AID 485317, 2010;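 active = mean replicate inhibition above about 79%, with every replicate also reaching it, limit read from the data; inconclusive = only one of the two criteria met; inactive = mean below limit and not every replicate reaching it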
# Target sequence (P55789 whole entry, looked up): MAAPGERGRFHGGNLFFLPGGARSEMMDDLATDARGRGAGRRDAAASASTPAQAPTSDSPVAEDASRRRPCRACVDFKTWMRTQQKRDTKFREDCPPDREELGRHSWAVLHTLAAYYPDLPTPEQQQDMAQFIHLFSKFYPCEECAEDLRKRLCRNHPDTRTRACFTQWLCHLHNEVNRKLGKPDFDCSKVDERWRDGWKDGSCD
# * marks the source's active call; other numbers are inactive results; i = inactive; ? = inconclusive; . = no result shown. Shown is part of a subset that was picked to be rich in hits.
SMILES,N-glyco inh,T cell modulator,ALR H2O2 inh
CCOC(=O)c1cnc2c(C)c(Cl)ccc2c1NCCCN1CCOCC1,1.8,242.1,1.6
O=C(CNC(=O)c1cccs1)N/N=C/c1ccc(O)cc1O,3.9,71.9,73.9
Cn1cnc2cc(NCc3ccccc3O)ccc21,0.4,235.1,87.0*
CN1/C(=C/C=C(C#N)C#N)C(C)(C)c2ccccc21,1.0,244.3,-52.6
COc1ccc(C2/C(=C(/O)c3ccc(F)cc3)C(=O)C(=O)N2CCCN2CCOCC2)cc1OC (stereo not given),1.2,98.1,-1.0
COc1cnc(-c2ccccn2)nc1Oc1cccc(Cl)c1,2.0,i,94.9*
CCOc1ccc(C(=O)N2CCN(c3ccccn3)CC2)cc1,-0.9,198.0,-8.0
O=C(COc1cc2oc(=O)c3c(c2cc1Cl)CCC3)NCC(O)c1ccccc1 (stereo not given),11.7,647.8,-0.6
Oc1ccc(-c2cn3c(n2)SCC3)cc1O,0.2,446.9,98.7*
O=C(CSCC(=O)Nc1nccs1)Nc1ccccc1,-0.7,125.1,98.9*
C=C(C)CSc1nc2c(c(=O)[nH]c(=O)n2C)n1Cc1ccccc1,-2.8,362.8,-2.4
CC(=O)C1=C(O)C(=O)N(c2ccc(Br)cc2)C1c1cccc(F)c1 (stereo not given),-0.4,310.2,.
O=C(CSCc1ccc(Br)cc1)NC1CC1,-1.0,326.9,.
Cc1cc(C)nc(NCC(O)CNc2ccccc2Cl)n1 (stereo not given),0.4,130.4,92.0*
COc1cccc(Nc2c(F)c(OC)c(F)c(F)c2C(=O)O)c1,3.0,358.3,20.8
COC(=O)c1ccc(CN2CCc3ccccc32)cc1,-1.7,155.9,97.9*
O=C(CN1CCCc2ccccc21)N/N=C/c1ccccc1,-2.9,109.1,22.8
Cc1cc(OCc2cc(C(=O)N(Cc3nccn3C)C(C)C)no2)cc(C)c1Cl,2.3,181.0,2.4
O=C1NN(c2ccccc2)C(=O)/C1=C/c1ccc(-c2ccc(C(=O)O)cc2)o1,0.4,159.3,99.0*
Cc1c(N=C/C=C/c2ccccc2)c(=O)n(-c2ccccc2)n1C,-2.4,93.0,63.5
COc1cc(/C=N/Nc2nc3ccccc3[nH]2)cc(Br)c1OCC(=O)N(C)C,-3.7,208.2,98.9*
CC1CC(C)(C)OC(c2ccc(C(C)C)cc2)O1 (stereo not given),0.1,.,.
O=[N+]([O-])c1cc(S(=O)(=O)C(F)(F)F)ccc1NCC1CCCO1 (stereo not given),-0.8,354.0,-15.5
O=C(Nc1nc2c(s1)CCCC2)c1ccc(Br)s1,-15.4,308.7,97.9*
COc1ccc(-c2nc3ccc(Br)cn3c2CC(C)(C)C)cc1OC,-1.8,.,.
SMILES,N-glyco inh,T cell modulator,ALR H2O2 inh
N#CCCN(C(=O)CSc1ccc2c(c1)OCCO2)c1ccccc1,0.5,178.8,88.5*
O=C(CN1CCOCCOCCOCC1)Nc1ccccc1,-0.5,304.9,1.4
COc1ccc(CCNC(=O)c2ccc3c(c2)N(Cc2ccc(C)cc2)CCS3)cc1OC,-3.5,586.5,-1.0
O=C(COc1ccc(Br)cc1)NNC(=O)c1cc(S(=O)(=O)N2CCOCC2)ccc1Cl,-2.0,.,.
CC1=Nc2ccccc2N=C(NC(=O)c2ccccc2)C1c1ccc(Cl)cc1 (stereo not given),1.5,189.0,-0.4
CCOc1ccc(N2C(=O)Nc3ccccc3C2(O)C(=O)NCc2ccccc2)cc1 (stereo not given),-1.1,196.7,92.2*
COc1ccc(C(=O)NNC(=O)CSc2nnnn2C)cc1,2.1,61.7*,-23.0
COc1ccccc1C(=O)NC(=S)Nc1ccc(NC(=O)c2ccco2)cc1,-4.5,304.6,-7.0
O=C(CSc1nc(=O)n(CCCN2CCOCC2)c2c1CCCC2)Nc1cccc(Cl)c1,-3.8,396.9,98.6*
OC(COCc1ccccc1)Cn1cnc2ccccc21 (stereo not given),0.1,610.2,-5.5
CC(=O)c1ccc(NC(=O)CSc2nnc(Cn3cnc4ccccc43)o2)cc1,0.8,266.6,96.8*
CCC(=O)N1CCc2cc(Br)cc(S(=O)(=O)Nc3c(C)n(C)n(-c4ccccc4)c3=O)c21,.,510.6,0.2
COc1ccc(NC(=O)Cc2c(F)cccc2Cl)c(OC)c1,0.6,283.6,-4.4
COc1ccccc1N1CCN(C(=O)[C@H](C)NS(=O)(=O)c2ccc3c(c2)OCCCO3)CC1,-1.7,.,.
O=C(CCC(=O)N1CCOc2ccccc21)N1CCCCC1,1.0,432.7,-3.6
O=C(CSCc1cccc(Br)c1)NC1CC1,-0.1,156.0,98.0*
Cc1nn(C)c(NC(=O)c2ccccc2Cl)c1Cl,0.2,148.5,-1.7
COc1ccc(-c2nc3ccccc3n2Cc2ccccc2)cc1,-1.8,312.1,.
COc1ccccc1/C=C/C(=O)/C=C/c1ccccc1O,38.7*,.,.
c1ccc(N2CCN(C3CC4CCC3C4)CC2)cc1 (stereo not given),-0.7,223.0,49.9
Cc1ccc(CNC(=O)CSc2nc3ccsc3c(=O)n2Cc2ccccn2)cc1,2.6,288.0,-5.6
CCc1nc(SCC(=O)N2c3ccccc3Sc3ccccc32)c2ccccc2n1,-5.9,385.7,-9.8
O=C(O)c1cc(-c2ccccc2)c(N2CCOCC2)s1,0.4,249.7,99.0*
COC(=O)CC1OCC=C2CN3CCC45C6=CC(=O)C(=O)C([N+](=O)[O-])=C6NC4C1C2CC35 (stereo not given),-8.7,.,.
COCCn1c(N)c(N(Cc2ccccc2)C(=O)CSCC(=O)Nc2ccc(OC)cc2)c(=O)[nH]c1=O,0.3,403.4,-4.1
SMILES,N-glyco inh,T cell modulator,ALR H2O2 inh
O=C(CN1C(=O)NC2(CCc3ccccc32)C1=O)NCc1ccc(F)cc1 (stereo not given),2.3,.,.
CCNC(=O)c1cc2c(=O)n3cccc(C)c3nc2n(CCc2ccccc2)c1=N,46.4*,165.0,-0.5
Nc1cc2c(cc1C(=O)c1ccccc1)OCCO2,0.0,158.5,98.1*
O=c1ccn(Cc2ccccc2)c2ccccc12,1.7,254.9,.
CCCC(c1nnnn1CC1CCCO1)N1CCN(c2ccccc2)CC1 (stereo not given),0.1,93.5,98.2*
CC(C)(C)c1ccc(-c2nnc(SCC(=O)NC3CC3)o2)cc1,-4.3,702.1,-11.6
Cc1ccc(-c2nc(Nc3cccc(O)c3)c3ccccc3n2)cc1,2.9,203.5,-128.8
CCN=c1scc(-c2ccco2)n1/N=C/c1ccc(O)cc1,-2.0,317.6,-4.0
Cc1ccc(CN2CCSc3ccc(C(=O)NC4CCCC4)cc32)cc1,-1.1,410.1,9.9
CC(/C=C1\SC(=S)N(NS(=O)(=O)c2ccc(C)cc2)C1=O)=C\c1ccccc1,-0.4,258.6,4.1
C=CCc1cccc(Cl)c1OCCCNC1CCCC1,1.4,190.6,.
CCc1ccc2c(CC(=O)NNC(=O)c3ccncc3)coc2c1,2.2,356.9,-2.2
